Data published in ChEMBL document CHEMBL2086252, “Syntheses and evaluation of anticonvulsant activity of novel branched alkyl carbamates” (J Med Chem, 2012).
Active and inactive are the calls of the source. The rule behind the calls is not given here.

Tests used:
Mus musculus [1] = test: Anticonvulsant activity in albino CF1 mouse assessed as protection against subcutaneous metrazol-induced seizures at 30 mg/kg, ip after 0.5 hrs; assay type: functional, organism-based; set-up: dose 30 mg/kg
Summary of the method: (§1)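 Mice dosed ip at 30, 100 or 300 mg/kg, then tested 0.5 h and 4 h after administration in the MES or scMet test. Protection was recorded as animals protected over animals tested. Neurotoxicity was recorded as motor impairment or sedation, as animals affected over animals tested.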

Mus musculus [2] = test: Anticonvulsant activity in albino CF1 mouse assessed as protection against subcutaneous metrazol-induced seizures at 100 mg/kg, ip after 0.5 hrs; assay type: functional, organism-based; set-up: dose 100 mg/kg; summary of the method: as §1
Mus musculus [3] = test: Anticonvulsant activity in albino CF1 mouse assessed as protection against subcutaneous metrazol-induced seizures at 300 mg/kg, ip after 0.5 hrs; assay type: functional, organism-based; set-up: dose 300 mg/kg; summary of the method: as §1
Mus musculus [4] = test: Anticonvulsant activity in albino CF1 mouse assessed as protection against subcutaneous metrazol-induced seizures at 30 mg/kg, ip after 4 hrs; assay type: functional, organism-based; set-up: dose 30 mg/kg; summary of the method: as §1
Mus musculus [5] = test: Anticonvulsant activity in albino CF1 mouse assessed as protection against subcutaneous metrazol-induced seizures at 100 mg/kg, ip after 4 hrs; assay type: functional, organism-based; set-up: dose 100 mg/kg; summary of the method: as §1
Mus musculus [6] = test: Anticonvulsant activity in albino CF1 mouse assessed as protection against subcutaneous metrazol-induced seizures at 300 mg/kg, ip after 4 hrs; assay type: functional, organism-based; set-up: dose 300 mg/kg; summary of the method: as §1
Mus musculus [7] = test: Anticonvulsant activity in albino CF1 mouse assessed as protection against maximal electroshock-induced seizures at 30 mg/kg, ip after 0.5 hrs; assay type: functional, organism-based; set-up: dose 30 mg/kg; summary of the method: as §1
Mus musculus [8] = test: Anticonvulsant activity in albino CF1 mouse assessed as protection against maximal electroshock-induced seizures at 100 mg/kg, ip after 0.5 hrs; assay type: functional, organism-based; set-up: dose 100 mg/kg; summary of the method: as §1
Mus musculus [9] = test: Anticonvulsant activity in albino CF1 mouse assessed as protection against maximal electroshock-induced seizures at 300 mg/kg, ip after 0.5 hrs; assay type: functional, organism-based; set-up: dose 300 mg/kg; summary of the method: as §1
Mus musculus [10] = test: Anticonvulsant activity in albino CF1 mouse assessed as protection against maximal electroshock-induced seizures at 30 mg/kg, ip after 4 hrs; assay type: functional, organism-based; set-up: dose 30 mg/kg; summary of the method: as §1
Mus musculus [11] = test: Anticonvulsant activity in albino CF1 mouse assessed as protection against maximal electroshock-induced seizures at 100 mg/kg, ip after 4 hrs; assay type: functional, organism-based; set-up: dose 100 mg/kg; summary of the method: as §1
Mus musculus [12] = test: Anticonvulsant activity in albino CF1 mouse assessed as protection against maximal electroshock-induced seizures at 300 mg/kg, ip after 4 hrs; assay type: functional, organism-based; set-up: dose 300 mg/kg; summary of the method: as §1
Mus musculus [13] = test: Neurotoxicity in albino CF1 mouse assessed as minimal motor impairment at 30 mg/kg, ip after 0.5 hrs by rotarod test; assay type: toxicity, organism-based; set-up: dose 30 mg/kg, route intraperitoneal; details: in vivo; summary of the method: as §1
Mus musculus [14] = test: Neurotoxicity in albino CF1 mouse assessed as minimal motor impairment at 100 mg/kg, ip after 0.5 hrs by rotarod test; assay type: toxicity, organism-based; set-up: dose 100 mg/kg, route intraperitoneal; details: in vivo; summary of the method: as §1
Mus musculus [15] = test: Neurotoxicity in albino CF1 mouse assessed as minimal motor impairment at 300 mg/kg, ip after 0.5 hrs by rotarod test; assay type: toxicity, organism-based; set-up: dose 300 mg/kg, route intraperitoneal; details: in vivo; summary of the method: as §1
Mus musculus [16] = test: Neurotoxicity in albino CF1 mouse assessed as minimal motor impairment at 30 mg/kg, ip after 4 hrs by rotarod test; assay type: toxicity, organism-based; set-up: dose 30 mg/kg, route intraperitoneal; details: in vivo; summary of the method: as §1
Mus musculus [17] = test: Neurotoxicity in albino CF1 mouse assessed as minimal motor impairment at 100 mg/kg, ip after 4 hrs by rotarod test; assay type: toxicity, organism-based; set-up: dose 100 mg/kg, route intraperitoneal; details: in vivo; summary of the method: as §1
Mus musculus [18] = test: Neurotoxicity in albino CF1 mouse assessed as minimal motor impairment at 300 mg/kg, ip after 4 hrs by rotarod test; assay type: toxicity, organism-based; set-up: dose 300 mg/kg, route intraperitoneal; details: in vivo; summary of the method: as §1
Rattus norvegicus [19] = test: Anticonvulsant activity in Sprague-Dawley albino rat assessed as protection against maximal electroshock-induced seizures at 30 mg/kg, po after 15 mins; assay type: functional, organism-based; set-up: dose 30 mg/kg
Summary of the method: (§2)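 Rats dosed orally. Anti-MES protection was scored as animals protected over animals tested at each time after dosing. Neurotoxicity was scored as motor impairment or sedation, as animals affected over animals tested.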

Rattus norvegicus [20] = test: Anticonvulsant activity in Sprague-Dawley albino rat assessed as protection against maximal electroshock-induced seizures at 30 mg/kg, po after 30 mins; assay type: functional, organism-based; set-up: dose 30 mg/kg; summary of the method: as §2
Rattus norvegicus [21] = test: Anticonvulsant activity in Sprague-Dawley albino rat assessed as protection against maximal electroshock-induced seizures at 30 mg/kg, po after 4 hrs; assay type: functional, organism-based; set-up: dose 30 mg/kg; summary of the method: as §2
Rattus norvegicus [22] = test: Neurotoxicity in Sprague-Dawley albino rat assessed as minimal motor impairment at 30 mg/kg, po by rotarod test; assay type: toxicity, organism-based; set-up: dose 30 mg/kg, route oral; details: in vivo; summary of the method: as §2
Rattus norvegicus [23] = test: Neurotoxicity in pilocarpine-induced status epilepticus Sprague-Dawley albino rat model assessed as minimal motor impairment at 100 mg/kg, ip after 0.25 hr by rotarod test; assay type: toxicity, organism-based; set-up: dose 100 mg/kg, route intraperitoneal; details: in vivo
Rattus norvegicus [24] = test: Neurotoxicity in pilocarpine-induced status epilepticus Sprague-Dawley albino rat model assessed as minimal motor impairment at 300 mg/kg, ip after 0.25 hr by rotarod test; assay type: toxicity, organism-based; set-up: dose 300 mg/kg, route intraperitoneal; details: in vivo
Summary of the method: (§3)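 Rat pilocarpine status epilepticus model: test carbamate given at 0 or 30 min after the first observed Racine stage 3 motor seizure, which marks SE onset. Neurotoxicity was scored within the same model.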

Rattus norvegicus [25] = test: Neurotoxicity in pilocarpine-induced status epilepticus Sprague-Dawley albino rat model assessed as minimal motor impairment at 30 mg/kg, ip after 0.25 hr by rotarod test; assay type: toxicity, organism-based; set-up: dose 30 mg/kg, route intraperitoneal; details: in vivo; summary of the method: as §3
Rattus norvegicus [26] = test: Neurotoxicity in pilocarpine-induced status epilepticus Sprague-Dawley albino rat model assessed as minimal motor impairment at 100 mg/kg, ip after 0.5 hrs by rotarod test; assay type: toxicity, organism-based; set-up: dose 100 mg/kg, route intraperitoneal; details: in vivo
Rattus norvegicus [27] = test: Neurotoxicity in pilocarpine-induced status epilepticus Sprague-Dawley albino rat model assessed as minimal motor impairment at 300 mg/kg, ip after 0.5 hrs by rotarod test; assay type: toxicity, organism-based; set-up: dose 300 mg/kg, route intraperitoneal; details: in vivo; summary of the method: as §3
Rattus norvegicus [28] = test: Neurotoxicity in pilocarpine-induced status epilepticus Sprague-Dawley albino rat model assessed as minimal motor impairment at 30 mg/kg, ip after 0.5 hrs by rotarod test; assay type: toxicity, organism-based; set-up: dose 30 mg/kg, route intraperitoneal; details: in vivo; summary of the method: as §3
Rattus norvegicus [29] = test: Neurotoxicity in pilocarpine-induced status epilepticus Sprague-Dawley albino rat model assessed as minimal motor impairment at 300 mg/kg, ip after 1 hr by rotarod test; assay type: toxicity, organism-based; set-up: dose 300 mg/kg, route intraperitoneal; details: in vivo; summary of the method: as §3
Rattus norvegicus [30] = test: Neurotoxicity in pilocarpine-induced status epilepticus Sprague-Dawley albino rat model assessed as minimal motor impairment at 30 mg/kg, ip after 1 hr by rotarod test; assay type: toxicity, organism-based; set-up: dose 30 mg/kg, route intraperitoneal; details: in vivo; summary of the method: as §3
Rattus norvegicus [31] = test: Neurotoxicity in pilocarpine-induced status epilepticus Sprague-Dawley albino rat model assessed as minimal motor impairment at 100 mg/kg, ip after 2 hrs by rotarod test; assay type: toxicity, organism-based; set-up: dose 100 mg/kg, route intraperitoneal; details: in vivo
Rattus norvegicus [32] = test: Neurotoxicity in pilocarpine-induced status epilepticus Sprague-Dawley albino rat model assessed as minimal motor impairment at 30 mg/kg, ip after 2 hrs by rotarod test; assay type: toxicity, organism-based; set-up: dose 30 mg/kg, route intraperitoneal; details: in vivo; summary of the method: as §3
Rattus norvegicus [33] = test: Neurotoxicity in pilocarpine-induced status epilepticus Sprague-Dawley albino rat model assessed as minimal motor impairment at 100 mg/kg, ip after 4 hrs by rotarod test; assay type: toxicity, organism-based; set-up: dose 100 mg/kg, route intraperitoneal; details: in vivo
Rattus norvegicus [34] = test: Neurotoxicity in pilocarpine-induced status epilepticus Sprague-Dawley albino rat model assessed as minimal motor impairment at 300 mg/kg, ip after 4 hrs by rotarod test; assay type: toxicity, organism-based; set-up: dose 300 mg/kg, route intraperitoneal; details: in vivo; summary of the method: as §3
Rattus norvegicus [35] = test: Neurotoxicity in pilocarpine-induced status epilepticus Sprague-Dawley albino rat model assessed as minimal motor impairment at 30 mg/kg, ip after 4 hrs by rotarod test; assay type: toxicity, organism-based; set-up: dose 30 mg/kg, route intraperitoneal; details: in vivo; summary of the method: as §3

`CCC(COC(N)=O)CC(C)C` (racemic) was tested. Which Activity (Mus musculus [1]) did it give?
The Activity was “inactive”.

What about the Activity (Mus musculus [2]) of the same compound?
Its Activity is “inactive”.

And the Activity (Mus musculus [3])?
Its Activity is “Active”.

What about the Activity (Mus musculus [4]) of the same compound?
Its Activity is “inactive”.

And the Activity (Mus musculus [5])?
Its Activity is “inactive”.

What about the Activity (Mus musculus [6]) of the same compound?
The Activity was “inactive”.

And the Activity (Mus musculus [7])?
Its Activity is “inactive”.

What about the Activity (Mus musculus [8]) of the same compound?
Its Activity is “inactive”.

What about the Activity (Mus musculus [9]) of the same compound?
Its Activity is “Active”.

What about the Activity (Mus musculus [10]) of the same compound?
Its Activity is “inactive”.

What about the Activity (Mus musculus [11]) of the same compound?
The Activity was “inactive”.

What about the Activity (Mus musculus [12]) of the same compound?
The Activity was “inactive”.

And the Activity (Mus musculus [13])?
The Activity was “Non-toxic”.

What about the Activity (Mus musculus [14]) of the same compound?
Its Activity is “Non-toxic”.

What about the Activity (Mus musculus [15]) of the same compound?
Its Activity is “Toxic”.

And the Activity (Mus musculus [16])?
The Activity was “Non-toxic”.

What about the Activity (Mus musculus [17]) of the same compound?
Its Activity is “Non-toxic”.

And the Activity (Mus musculus [18])?
Its Activity is “Non-toxic”.

And the Activity (Rattus norvegicus [19])?
The Activity was “inactive”.

And the Activity (Rattus norvegicus [20])?
Its Activity is “inactive”.

And the Activity (Rattus norvegicus [21])?
The Activity was “inactive”.

What about the Activity (Rattus norvegicus [22]) of the same compound?
Its Activity is “Non-toxic”.

What about the Activity (Rattus norvegicus [23]) of the same compound?
Its Activity is “Toxic”.

What about the Activity (Rattus norvegicus [24]) of the same compound?
The Activity was “Toxic”.

What about the Activity (Rattus norvegicus [25]) of the same compound?
Its Activity is “Non-toxic”.

And the Activity (Rattus norvegicus [26])?
The Activity was “Toxic”.

What about the Activity (Rattus norvegicus [27]) of the same compound?
The Activity was “Toxic”.

And the Activity (Rattus norvegicus [28])?
The Activity was “Non-toxic”.

And the Activity (Rattus norvegicus [29])?
The Activity was “Toxic”.

What about the Activity (Rattus norvegicus [30]) of the same compound?
The Activity was “Non-toxic”.

What about the Activity (Rattus norvegicus [31]) of the same compound?
Its Activity is “Non-toxic”.

What about the Activity (Rattus norvegicus [32]) of the same compound?
The Activity was “Non-toxic”.

What about the Activity (Rattus norvegicus [33]) of the same compound?
Its Activity is “Non-toxic”.

And the Activity (Rattus norvegicus [34])?
Its Activity is “Non-toxic”.

What about the Activity (Rattus norvegicus [35]) of the same compound?
Its Activity is “Non-toxic”.
